Results from ChEMBL document CHEMBL1240424, “Design and synthesis of potent inhibitors of beta-ketoacyl-acyl carrier protein synthase III (FabH) as potential antibacterial agents” (Eur J Med Chem, 2010).

What was measured:
[1] = Inhibition of Escherichia coli N-terminal His-tagged FabH expressed in Escherichia coli BL21(DE3) after 25 mins
Procedure, shortened: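 His-tagged E. coli FabH was Ni-NTA purified. Reaction: 1 nM FabH, 2.5 μM holo-ACP, 20 mM sodium phosphate pH 7.0, 0.5 mM DTT, 0.25 mM MgCl₂. Started with 25 μM acetyl-CoA plus [³H]acetyl-CoA and run 25 min. Stopped with cold 50% TCA, pellet washed and dissolved in NaOH, ³H counted by scintillation. Inhibitors added from DMSO, final ≤2% DMSO, to give IC50.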

Escherichia coli = test: Antibacterial activity against Escherichia coli after 24 hrs by MTT assay; type: functional
Procedure, shortened: (§1)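 Broth microdilution in Mueller–Hinton medium. Compounds from a 100 μg/mL DMSO stock were serially diluted, and inoculum was about 10⁵ cfu/mL. Plates were incubated 24 h at 37 °C and MIC was read visually. MTT (2 mg/mL in PBS pH 7.4) was then added for 4–5 h at room temperature, dye extracted with acidified isopropanol for 12 h, and OD read at 550 nm.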

Staphylococcus aureus = test: Antibacterial activity against Staphylococcus aureus after 24 hrs by MTT assay; type: functional; procedure, shortened: as §1
Pseudomonas fluorescens = test: Antibacterial activity against Pseudomonas fluorescens after 24 hrs by MTT assay; type: functional; procedure, shortened: as §1
Bacillus subtilis = test: Antibacterial activity against Bacillus subtilis after 24 hrs by MTT assay; type: functional; procedure, shortened: as §1

| IC50 [1] | Structure (SMILES) | Activity (Escherichia coli) | Activity (Staphylococcus aureus) | Activity (Pseudomonas fluorescens) | Activity (Bacillus subtilis) |
| --- | --- | --- | --- | --- | --- |
| 18.4 µM | Oc1ccc(F)cc1/C=N/C1CCCC1 | 12.5 µg/mL | 25 µg/mL | 12.5 µg/mL | 25 µg/mL |
| 7.4 µM | Oc1ccc(F)cc1/C=N/C1CCCCC1 | 6.25 µg/mL | 12.5 µg/mL | 12.5 µg/mL | 25 µg/mL |
| 6.8 µM | Oc1ccc(F)cc1/C=N/CC1CCCCC1 | 6.25 µg/mL | 25 µg/mL | 6.25 µg/mL | 12.5 µg/mL |
| – | Oc1ccc(F)cc1/C=N/CCN1CCOCC1 | 25 µg/mL | 50 µg/mL | 25 µg/mL | 50 µg/mL |
| – | Oc1ccc(F)cc1/C=N/CCCN1CCOCC1 | >100 µg/mL | >100 µg/mL | >100 µg/mL | >100 µg/mL |
| 48.5 µM | Oc1ccc(F)cc1/C=N/CCN1CCNCC1 | 12.5 µg/mL | 25 µg/mL | 25 µg/mL | 50 µg/mL |
| – | CN(C)CCC/N=C/c1cc(F)ccc1O | >100 µg/mL | >100 µg/mL | >100 µg/mL | >100 µg/mL |
| – | CCN(CC)CCC/N=C/c1cc(F)ccc1O | >100 µg/mL | >100 µg/mL | >100 µg/mL | >100 µg/mL |
| 2.7 µM | Oc1ccc(CC/N=C/c2cc(F)ccc2O)cc1 | 1.56 µg/mL | 1.56 µg/mL | 3.13 µg/mL | 6.25 µg/mL |
| – | Cc1ccc(/N=C/c2cc(F)ccc2O)cc1 | 50 µg/mL | 100 µg/mL | 50 µg/mL | >100 µg/mL |
| – | CC(C)c1ccc(/N=C/c2cc(F)ccc2O)cc1 | >100 µg/mL | >100 µg/mL | 100 µg/mL | >100 µg/mL |
| 28.6 µM | Oc1ccc(F)cc1/C=N/c1ccc(F)cc1 | 12.5 µg/mL | 12.5 µg/mL | 12.5 µg/mL | 25 µg/mL |
| 42.5 µM | Oc1ccc(F)cc1/C=N/c1ccc(Cl)cc1 | 12.5 µg/mL | 25 µg/mL | 25 µg/mL | 50 µg/mL |
| – | Oc1ccc(F)cc1/C=N/c1ccc(Br)cc1 | 25 µg/mL | 50 µg/mL | 25 µg/mL | 50 µg/mL |
| – | Oc1ccc(/N=C/c2cc(F)ccc2O)cc1 | >100 µg/mL | >100 µg/mL | >100 µg/mL | >100 µg/mL |
| – | O=[N+]([O-])c1ccc(/N=C/c2cc(F)ccc2O)cc1 | >100 µg/mL | >100 µg/mL | >100 µg/mL | >100 µg/mL |
| 8.6 µM | Oc1ccc(F)cc1/C=N/c1ccccc1F | 6.25 µg/mL | 6.25 µg/mL | 6.25 µg/mL | 12.5 µg/mL |
| 11.7 µM | Oc1ccc(F)cc1/C=N/c1ccccc1Cl | 6.25 µg/mL | 12.5 µg/mL | 12.5 µg/mL | 12.5 µg/mL |
| – | Oc1ccc(F)cc1/C=N/c1ccccn1 | 50 µg/mL | 100 µg/mL | 100 µg/mL | >100 µg/mL |
| – | Oc1ccc(F)cc1/C=N/C1CCN(Cc2ccccc2)CC1 | >100 µg/mL | >100 µg/mL | >100 µg/mL | >100 µg/mL |
| – | NC[C@H]1O[C@H](O[C@H]2[C@H](O)[C@@H](O[C@H]3O[C@H](CO)[C@@H](O)[C@H](N)[C@H]3O)[C@H](N)C[C@@H]2N)[C@H](O)[C@@H](O)[C@@H]1O [KANAMYCIN] | 3.13 µg/mL | 1.56 µg/mL | 3.13 µg/mL | 1.56 µg/mL |
